Reference: article PMC13647048 (Zoological Research, 2026)

Tests used:
[1] = system: CLP-induced septic BALB/c mice; experiment: CLP-induced sepsis in mice; assay type: in vivo, mouse
Summary of the method: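 Male BALB/c mice, eight weeks old, 18–25 g, acclimatized 3 days, then anesthetized with xylazine 8 mg/kg plus ketamine 100 mg/kg. CLP was done under aseptic conditions; sham mice had the same surgery without CLP. Within 1 h post-surgery mice got test compound 5 mg/kg, DXM 10 mg/kg or 0.9% saline i.p. Survival was followed 72 h and clinical scoring done at 24 h. A separate cohort gave blood and organs at 12 h for cytokines.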

[2] = system: E. coli ATCC 25922; experiment: Time-kill assay; assay type: cell-based, Escherichia coli; details: meropenem 0.015 μmol/L; not completely eradicated within this time; n=3
Summary of the method: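 E. coli ATCC 25922 was exposed to test compound at several concentrations and sampled over incubation time. Viable CFU were counted by the spread plate method. Normal saline served as negative control and meropenem as positive control.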

[3] = system: Escherichia coli ATCC 25922; experiment: MIC, two-fold dilution, E. coli; assay type: cell-based; details: meropenem as positive control, E. coli ATCC 25922
[4] = serum and lung, HR-CATH2 5 mg/kg or DXM 10 mg/kg i.p., 12 h post-surgery

SMILES	Clinical scores ([1]; 24 h after CLP, DXM 10 mg/kg i.p.)	Survival ([1]; 72 h after CLP, DXM 10 mg/kg i.p., n=10 per group)	Histopathological tissue injury ([1]; lung, kidney, liver, H&E, HR-CATH2 5 mg/kg or DXM 10 mg/kg i.p. at 1 h after CLP, 12 h post-surgery)	MPO activity ([1]; lung, HR-CATH2 5 mg/kg or DXM 10 mg/kg i.p., 12 h post-surgery)	IL-1β concentration [1, 4]	IL-6 concentration [1, 4]	MCP-1 concentration [1, 4]	TNF-α concentration [1, 4]	Time to complete eradication of E. coli [2]	MIC (positive control) [3]
C[C@@H]1C[C@H]2[C@@H]3CCC4=CC(=O)C=C[C@]4(C)[C@@]3(F)[C@@H](O)C[C@]2(C)[C@@]1(O)C(=O)CO [DXM, dexamethasone]	reduced clinical scores	markedly improved survival	significantly alleviated tissue injury	significantly attenuated	significantly attenuated	significantly attenuated	significantly attenuated	significantly attenuated	–	–
C[C@@H](O)[C@H]1C(=O)N2C(C(=O)O)=C(S[C@@H]3CN[C@H](C(=O)N(C)C)C3)[C@H](C)[C@H]12 [meropenem]	–	–	–	–	–	–	–	–	> 180 min	0.015 mol/L
